Assay results published in ChEMBL document CHEMBL3272292, “2-(2-Aminoethylamino)-1,2-diphenylethanol derivatives, a new class of topical antiinflammatory agents” (1977).

How the values were obtained:
Assay type in all cases: functional
Rattus norvegicus [1] = experiment: Antiinflammatory activity in immature rat assessed as inhibition of cantharidin-induced inflammation at 100 ug administered topically to outer surface of ear after 72 hrs relative to control
Summary of the method: (§1)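 Test compounds applied topically to outer ear surface together with cantharidin, groups of 8-10 immature rats (50-60 g). Controls: vehicle-only group and cantharidin-only group. […] Significance vs irritant group by Student's t test or Fieller's theorem.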

Rattus norvegicus [2] = experiment: Antiinflammatory activity in immature rat assessed as inhibition of cantharidin-induced inflammation at 800 ug administered topically to outer surface of ear after 72 hrs relative to control; summary of the method: as §1
Rattus norvegicus [3] = experiment: Antiinflammatory activity in immature rat assessed as inhibition of cantharidin-induced inflammation at 50 ug administered topically to outer surface of ear after 72 hrs relative to control; summary of the method: as §1
Rattus norvegicus [4] = experiment: Antiinflammatory activity in immature rat assessed as inhibition of cantharidin-induced inflammation at 400 ug administered topically to outer surface of ear after 72 hrs relative to control; summary of the method: as §1
Rattus norvegicus [5] = experiment: Antiinflammatory activity in immature rat assessed as inhibition of cantharidin-induced inflammation at 200 ug administered topically to outer surface of ear after 72 hrs relative to control; summary of the method: as §1
Rattus norvegicus [6] = experiment: Antiinflammatory activity in rat assessed as reduction in dry ganuloma tissue surrounding implanted cotton pellet at 8000 ug per pellet after 72 hrs relative to control; design: scale not given: the % may be the effect or the level left
Summary of the method: (§2)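 Compound dissolved in ethanol, applied to cotton pellets and dried at room temperature. Two pellets implanted sc per rat, ten rats per dose group. Pellets removed at autopsy 72 h later. Activity read as reduction in dry granuloma tissue around pellets vs control group. Significance by Student's t test or Fieller's theorem.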

Rattus norvegicus [7] = experiment: Antiinflammatory activity in rat assessed as reduction in dry ganuloma tissue surrounding implanted cotton pellet at 4000 ug per pellet after 72 hrs relative to control; design: scale not given: the % may be the effect or the level left; summary of the method: as §2
Rattus norvegicus [8] = experiment: Antiinflammatory activity in rat assessed as reduction in dry ganuloma tissue surrounding implanted cotton pellet at 2000 ug per pellet after 72 hrs relative to control; design: scale not given: the % may be the effect or the level left; summary of the method: as §2
Rattus norvegicus [9] = experiment: Antiinflammatory activity in rat assessed as reduction in dry ganuloma tissue surrounding implanted cotton pellet at 1000 ug per pellet after 72 hrs relative to control; design: scale not given: the % may be the effect or the level left; summary of the method: as §2
Rattus norvegicus [10] = experiment: Antiinflammatory activity in rat assessed as reduction in dry ganuloma tissue surrounding implanted cotton pellet at 10 ug per pellet after 72 hrs relative to control; design: scale not given: the % may be the effect or the level left; summary of the method: as §2
Rattus norvegicus [11] = experiment: Antiinflammatory activity in immature rat assessed as inhibition of cantharidin-induced inflammation at 40 ug administered topically to outer surface of ear after 72 hrs relative to control; summary of the method: as §1
Rattus norvegicus [12] = experiment: Antiinflammatory activity in immature rat assessed as inhibition of cantharidin-induced inflammation at 20 ug administered topically to outer surface of ear after 72 hrs relative to control; summary of the method: as §1
Rattus norvegicus [13] = experiment: Antiinflammatory activity in immature rat assessed as inhibition of cantharidin-induced inflammation at 5 ug administered topically to outer surface of ear after 72 hrs relative to control; summary of the method: as §1
Rattus norvegicus [14] = experiment: Antiinflammatory activity in rat assessed as reduction in dry ganuloma tissue surrounding implanted cotton pellet at 40 ug per pellet after 72 hrs relative to control; design: scale not given: the % may be the effect or the level left; summary of the method: as §2
Rattus norvegicus [15] = experiment: Antiinflammatory activity in immature rat assessed as inhibition of cantharidin-induced inflammation at 80 ug administered topically to outer surface of ear after 72 hrs relative to control; summary of the method: as §1
Rattus norvegicus [16] = experiment: Antiinflammatory activity in immature rat assessed as inhibition of cantharidin-induced inflammation at 10 ug administered topically to outer surface of ear after 72 hrs relative to control; summary of the method: as §1
Rattus norvegicus [17] = experiment: Antiinflammatory activity in rat assessed as reduction in dry ganuloma tissue surrounding implanted cotton pellet at 20 ug per pellet after 72 hrs relative to control; design: scale not given: the % may be the effect or the level left; summary of the method: as §2
Rattus norvegicus [18] = experiment: Antiinflammatory activity in rat assessed as reduction in dry ganuloma tissue surrounding implanted cotton pellet at 80 ug per pellet after 72 hrs relative to control; design: scale not given: the % may be the effect or the level left; summary of the method: as §2
Rattus norvegicus [19] = experiment: Antiinflammatory activity in immature rat assessed as inhibition of cantharidin-induced inflammation at 924 ug administered topically to outer surface of ear after 72 hrs relative to control; summary of the method: as §1
Rattus norvegicus [20] = experiment: Antiinflammatory activity in immature rat assessed as inhibition of cantharidin-induced inflammation at 888 ug administered topically to outer surface of ear after 72 hrs relative to control; summary of the method: as §1

| Compound | inhibition (INH) (Rattus norvegicus [1]) | inhibition (INH) (Rattus norvegicus [2]) | inhibition (INH) (Rattus norvegicus [3]) | inhibition (INH) (Rattus norvegicus [4]) | inhibition (INH) (Rattus norvegicus [5]) | further results |
| --- | --- | --- | --- | --- | --- | --- |
| NCCN[C@@H](c1ccccc1)[C@@H](O)c1ccc(Cl)cc1 (racemic) | 23% | 90% | 20% | 64% | 35% | – |
| CNCCN[C@@H](c1ccccc1)[C@@H](O)c1ccccc1 (racemic) | 20% | 26% | 15% | 6% | 20% | – |
| CC(=O)NCCN(C(C)=O)[C@@H](c1ccccc1)[C@@H](OC(C)=O)c1ccccc1 (racemic) | 13% | 0% | 6% | 13% | 7% | – |
| CC(C)=NCCN[C@@H](c1ccccc1)[C@@H](O)c1ccccc1 (relative stereo) | 13% | 87% | 14% | 59% | 10% | – |
| NCCN[C@@H](c1ccc(Cl)cc1)[C@@H](O)c1ccccc1 (racemic) | 0% | 89% | 3% | 35% | 12% | – |
| NCCN[C@@H](c1ccccc1)[C@@H](O)c1ccccc1 (racemic) | 19% | 88% | 19% | 72% | 46% | Activity (Rattus norvegicus [6]): 49%; Activity (Rattus norvegicus [7]): 44%; Activity (Rattus norvegicus [8]): 28%; Activity (Rattus norvegicus [9]): 19% |
| NCCNC(c1ccccc1)C(O)c1ccccc1 (single isomer, unassigned; (+)) | 2% | 96% | – | 29% | 0% | – |
| CN(C)CCN[C@@H](c1ccccc1)[C@@H](O)c1ccccc1 (racemic) | 0% | 0% | 0% | 0% | 8% | – |
| C[C@@H]1C[C@H]2[C@@H]3CCC4=CC(=O)C=C[C@]4(C)[C@@]3(F)[C@@H](O)C[C@]2(C)[C@@]1(O)C(=O)CO [DEXAMETHASONE] | – | – | – | – | – | Activity (Rattus norvegicus [10]): 16%; inhibition (INH) (Rattus norvegicus [11]): 53%; inhibition (INH) (Rattus norvegicus [12]): 30%; inhibition (INH) (Rattus norvegicus [13]): 17%; Activity (Rattus norvegicus [14]): 34%; inhibition (INH) (Rattus norvegicus [15]): 76%; inhibition (INH) (Rattus norvegicus [16]): 25%; Activity (Rattus norvegicus [17]): 28%; Activity (Rattus norvegicus [18]): 49% |
| CC(=O)NCCN[C@@H](c1ccccc1)[C@@H](O)c1ccccc1 (racemic) | 3% | 5% | 0% | 3% | 0% | – |
| NCCNC(c1ccccc1)C(O)c1ccccc1 (stereo in doubt; 8a) | 1% | 87% | 7% | 51% | 19% | – |
| CN(C)CCCN[C@@H](c1ccccc1)[C@@H](O)c1ccccc1 (racemic) | 0% | 32% | 9% | 9% | 16% | – |
| NCCCN[C@@H](c1ccccc1)[C@@H](O)c1ccccc1 (racemic) | 8% | 51% | 0% | 29% | 21% | – |
| Cc1ccc([C@H](O)[C@@H](NCCN)c2ccccc2)cc1 (racemic) | 9% | 68% | 12% | 53% | 5% | – |
| CC1(C(=O)O)C2CCC(O2)C1(C)C(=O)NCCNC(c1ccccc1)C(O)c1ccccc1 (stereo not drawn) | – | – | – | – | – | inhibition (INH) (Rattus norvegicus [19]): 67% |
| NCCN[C@@H](c1ccc(Cl)cc1)[C@@H](O)c1ccc(Cl)cc1 (racemic) | 10% | 17% | 16% | 15% | 16% | – |
| CC12C(=O)N(CCNC(c3ccccc3)C(O)c3ccccc3)C(=O)C1(C)C1CCC2O1 (stereo not drawn) | – | – | – | – | – | inhibition (INH) (Rattus norvegicus [20]): 0% |
| O[C@@H](c1ccccc1)[C@@H](NCCN[C@@H](c1ccccc1)[C@@H](O)c1ccccc1)c1ccccc1 | 0% | 0% | 14% | 5% | 17% | – |
| CN(CCN)[C@@H](c1ccccc1)[C@@H](O)c1ccccc1 (racemic) | 8% | 41% | 0% | 11% | 1% | – |
| NCCN[C@@H](c1ccccc1)[C@H](O)c1ccccc1 (racemic) | 7% | 88% | – | 56% | 9% | – |
| CC(=O)NCCN(C(C)=O)[C@@H](c1ccccc1)[C@@H](O)c1ccccc1 (racemic) | 11% | 40% | 0% | 0% | 9% | – |
| NCCCCN[C@@H](c1ccccc1)[C@@H](O)c1ccccc1 (racemic) | 5% | 87% | 10% | 54% | 37% | – |
